# Laboratory results reported in ChEMBL document CHEMBL1139757, “Synthesis and evaluation of water-soluble docetaxel prodrugs-docetaxel esters of malic acid” (Bioorg Med Chem, 2007).
# Legend:
# MCF7 = test: Cytotoxicity against human MCF7 cells by MTT assay; format: functional, cell-based
# Summary of the method: (§1)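 Cells exposed to compound for 48 h. MTT then added (final 0.5 mg/ml in RPMI-1640) for a further 4 h at 37 °C. Formazan dissolved in DMSO and absorbance read at 570 nm. IC50 for 50% inhibition of viability derived by dose–effect analysis. Three replicate wells per point, each experiment run in triplicate.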
# K562 = test: Cytotoxicity against human K562 cells by MTT assay; format: functional, cell-based; summary of the method: as §1
# [1] = Stability in PBS buffer at pH 7.4 after 48 hrs; format: physicochemical
# [2] = Solubility in water; format: physicochemical
# Summary of the method: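 Compound suspended in water to 2 mg/mL, sonicated 15 min, then centrifuged at 13,000 rpm for 10 min. Supernatant quantified by reverse-phase HPLC with UV detection at 227 nm, taking extinction coefficients of prodrug and docetaxel as equal. Values are means of three experiments.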
# Homo sapiens = species: Homo sapiens; test: Stability in human plasma
# KB = test: Cytotoxicity against human KB cells by MTT assay; format: functional, cell-based; summary of the method: as §1
# A549 = test: Cytotoxicity against human A549 cells by MTT assay; format: functional, cell-based; summary of the method: as §1
# H22 = test: Antitumor activity against mouse H22 cells xenografted ICR mouse assessed as tumor growth inhibition at 10 mg/kg, ip once daily after 7 days; format: functional; conditions: 168 h, route intraperitoneal
# Summary of the method: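 Male ICR mice implanted s.c. in the armpit with H22 hepatoma cells (5 × 10⁶ per animal). Dosing began 24 h after implantation: ip once daily for 7 consecutive days at 5, 10 or 20 mg/kg. Saline served as negative control (20 mice), 10 mice per treated group. Tumors excised and weighed at day 8. Inhibition = (C − T)/C × 100 from mean tumor weights.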
half-life [1],solubility [2],half-life (Homo sapiens),Compound,IC50 (MCF7),IC50 (K562),IC50 (KB),IC50 (A549),inhibition in vivo at 10 mg/kg (H22)
> 24 h,620 µg/mL,3 h,CC(=O)O[C@@]12CO[C@@H]1C[C@H](O)[C@@]1(C)C(=O)[C@H](O)C3=C(C)[C@@H](OC(=O)[C@H](OC(=O)CC(O)C(=O)[O-])[C@@H](NC(=O)OC(C)(C)C)c4ccccc4)C[C@@](O)([C@@H](OC(=O)c4ccccc4)[C@H]21)C3(C)C.[Na+] (mixture of isomers),3.6 µg/mL,1.5 µg/mL,0.45 µg/mL,3.5 µg/mL,
> 24 h,620 µg/mL,3 h,CC(=O)O[C@@]12CO[C@@H]1C[C@H](O)[C@@]1(C)C(=O)[C@H](O)C3=C(C)[C@@H](OC(=O)[C@H](OC(=O)C[C@H](O)C(=O)[O-])[C@@H](NC(=O)OC(C)(C)C)c4ccccc4)C[C@@](O)([C@@H](OC(=O)c4ccccc4)[C@H]21)C3(C)C.[Na+],> 50 µg/mL,38.1 µg/mL,> 50 µg/mL,> 50 µg/mL,
,,,CC(=O)O[C@@]12CO[C@@H]1C[C@H](O)[C@@]1(C)C(=O)[C@H](O)C3=C(C)[C@@H](OC(=O)[C@H](O)[C@@H](NC(=O)OC(C)(C)C)c4ccccc4)C[C@@](O)([C@@H](OC(=O)c4ccccc4)[C@H]21)C3(C)C.O.O.O [DOCETAXEL],3.3 µg/mL,6.9 µg/mL,11.6 µg/mL,1.4 µg/mL,46.3%
> 48 h,470 µg/mL,4 h,CC(=O)O[C@@]12CO[C@@H]1C[C@H](O)[C@@]1(C)C(=O)[C@H](O)C3=C(C)[C@@H](OC(=O)[C@H](OC(=O)C[C@H](O)C(=O)O)[C@@H](NC(=O)OC(C)(C)C)c4ccccc4)C[C@@](O)([C@@H](OC(=O)c4ccccc4)[C@H]21)C3(C)C,> 50 µg/mL,3.9 µg/mL,> 50 µg/mL,> 50 µg/mL,
> 24 h,620 µg/mL,3 h,CC(=O)O[C@@]12CO[C@@H]1C[C@H](O)[C@@]1(C)C(=O)[C@H](O)C3=C(C)[C@@H](OC(=O)[C@H](OC(=O)C[C@@H](O)C(=O)[O-])[C@@H](NC(=O)OC(C)(C)C)c4ccccc4)C[C@@](O)([C@@H](OC(=O)c4ccccc4)[C@H]21)C3(C)C.[Na+],> 50 µg/mL,18.8 µg/mL,> 50 µg/mL,> 50 µg/mL,
> 48 h,470 µg/mL,4 h,CC(=O)O[C@@]12CO[C@@H]1C[C@H](O)[C@@]1(C)C(=O)[C@H](O)C3=C(C)[C@@H](OC(=O)[C@H](OC(=O)C[C@@H](O)C(=O)O)[C@@H](NC(=O)OC(C)(C)C)c4ccccc4)C[C@@](O)([C@@H](OC(=O)c4ccccc4)[C@H]21)C3(C)C,> 50 µg/mL,0.85 µg/mL,> 50 µg/mL,> 50 µg/mL,
> 48 h,430 µg/mL,,CC(=O)O[C@@]12CO[C@@H]1C[C@H](OC(=O)CC(O)C(=O)O)[C@@]1(C)C(=O)[C@H](O)C3=C(C)[C@@H](OC(=O)[C@H](O)[C@@H](NC(=O)OC(C)(C)C)c4ccccc4)C[C@@](O)([C@@H](OC(=O)c4ccccc4)[C@H]21)C3(C)C (mixture of isomers),> 50 µg/mL,0.069 µg/mL,> 50 µg/mL,> 50 µg/mL,
> 48 h,550 µg/mL,,CC(=O)O[C@@]12CO[C@@H]1C[C@H](OC(=O)CC(O)C(=O)O)[C@@]1(C)C(=O)[C@H](OC(=O)CC(O)C(=O)O)C3=C(C)[C@@H](OC(=O)[C@H](OC(=O)CC(O)C(=O)O)[C@@H](NC(=O)OC(C)(C)C)c4ccccc4)C[C@@](O)([C@@H](OC(=O)c4ccccc4)[C@H]21)C3(C)C (mixture of isomers),> 50 µg/mL,17 µg/mL,> 50 µg/mL,> 50 µg/mL,
> 48 h,470 µg/mL,4 h,CC(=O)O[C@@]12CO[C@@H]1C[C@H](O)[C@@]1(C)C(=O)[C@H](O)C3=C(C)[C@@H](OC(=O)[C@H](OC(=O)CC(O)C(=O)O)[C@@H](NC(=O)OC(C)(C)C)c4ccccc4)C[C@@](O)([C@@H](OC(=O)c4ccccc4)[C@H]21)C3(C)C (some centres undefined),39.2 µg/mL,9.5 µg/mL,3.5 µg/mL,> 50 µg/mL,
